Screening results (PubChem BioAssay)
Only some compounds are listed: those with a hit (about 3.7% of all), similar ones and a draw of the others.
KCNK9 inh: KCNK9 potassium channel inhibitors, primary screen, HEK293 cells, thallium flux; Potassium channel subfamily K member 9 (Homo sapiens), Q9NPC2; AID 488922, 2010; 310,000 compounds, 1.2% hits; FluxOR thallium flux fluorescence; stronger effect = lower value; B-score at 10 µM;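 active means ratio B-score over 3 SD below the library mean, with starting fluorescence within 5 SD of its mean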;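 further: negative B-score means less thallium flux so channel inhibition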
Target sequence (Q9NPC2 whole entry, looked up): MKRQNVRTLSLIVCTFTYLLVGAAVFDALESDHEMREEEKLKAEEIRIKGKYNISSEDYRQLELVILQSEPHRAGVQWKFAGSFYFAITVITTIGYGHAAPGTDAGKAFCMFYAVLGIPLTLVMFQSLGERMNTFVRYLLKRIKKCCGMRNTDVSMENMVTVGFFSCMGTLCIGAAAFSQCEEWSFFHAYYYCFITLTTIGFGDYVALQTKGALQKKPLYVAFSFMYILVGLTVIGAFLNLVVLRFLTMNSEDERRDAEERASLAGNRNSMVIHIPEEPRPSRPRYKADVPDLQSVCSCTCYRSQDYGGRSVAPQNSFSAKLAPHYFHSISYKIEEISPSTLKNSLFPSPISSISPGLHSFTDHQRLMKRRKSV
KCNQ1 act: potentiators or activators of KCNQ1 channel, primary screen, cell-based, thallium flux, high-throughput; Potassium voltage-gated channel subfamily KQT member 1 (Homo sapiens), P51787; CHO-K1 KCNQ1, thallium flux FluxOR fluorescence; stronger effect = higher value; B-score at 10 µM; 310,000 compounds, 0.35% hits; AID 2648, 2010;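 active means fluorescence ratio B-score, a plate-corrected score, at least three library SD, with initial intensity B-score within 5 SD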
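Assay system: stable KCNQ1 CHO-K1 line; medium: assay buffer, equal DMSO in all wells; timing: 90 min dye loading and 20 min compound exposure, both at room temperature; technique: kinetic FluxOR thallium fluorescence, 10-s 1-Hz baseline, 110-s post-stimulus read; read-out basis: B score of baseline-normalized fluorescence ratio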
hERG protect: hERG rescue from dofetilide block, primary screen, cell-based, CHO-hERG, FluxOR thallium flux, dofetilide IC70. AID 1511, 2009. dofetilide IC70 present. 310,000 compounds, 0.51% hits. activation (rescue from dofetilide block), less the hit threshold, % at 10 µM;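 active means activation above the mean of controls blocked by dofetilide plus 5 SD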;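 further: thallium influx through hERG after potassium depolarization seen as dye fluorescence rise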
KCNK3 block: human KCNK3 channel inhibitors, primary screen, CHO cells, FluxOR thallium flux, B-score. FluxOR fluorescence; stronger effect = lower value. B-score at 10 µM. 340,000 compounds, 0.84% hits;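 active means B-score under library mean minus 4 SD, starting fluorescence ratio at most library mean plus 5 SD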;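 further: more negative B-score means stronger inhibition of thallium flux through KCNK3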
Kir21 inh: inhibitors of mouse Kir2.1 inward-rectifier potassium channel | HEK293-Kir2.1, FluxOR thallium flux fluorescence; stronger effect = lower value | 310,000 compounds, 0.85% hits | B-score at 10 µM;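 active means fluorescence ratio B-score at or below minus 3 SD of library scores, with starting-brightness B-score within 2 SD, cut at about -4.2 in these data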;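 further: channel flux triggered by added potassium and thallium sulfate stimulus; B-score of peak minus minimum fluorescence over baseline after thallium stimulus; more negative B-score means stronger Kir2.1 block with less thallium influx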
KCNQ1 inh: inhibitors of human KCNQ1 channel, primary screen, cell-based, thallium flux, high-throughput; Potassium voltage-gated channel subfamily KQT member 1 (Homo sapiens), P51787; CHO-K1 KCNQ1, FluxOR thallium flux fluorescence; stronger effect = higher value; B-score at 10 µM; 310,000 compounds, 1.3% hits;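 active means compounds whose thallium flux B-score, printed positive for inhibition, exceeds three library SD while starting fluorescence stays within three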;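 further: channel opened by potassium depolarization with thallium stimulus after 20 min compound exposure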
KCNK9 block conf: KCNK9 potassium channel inhibitors, confirmation, HEK293 cells, thallium flux, duplicate. FluxOR thallium flux fluorescence. shares compounds with KCNK9 inh. 4,900 compounds, 43% hits. inhibition, % at 10 µM;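 active means thallium signal inhibited by more than 5 SD of the compound-free buffer control wells, on both duplicate plates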;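 further: 0% = assay buffer control wells without compound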
Kir21 sel: mouse Kir2.1 channel inhibition, confirmation, selectivity assay for KCNK9 modulator project, cell-based, HEK293, thallium flux; shares compounds with KCNK9 inh; Kir2.1 cells, FluxOR thallium flux fluorescence; inhibition, % at 10 µM; 4,900 compounds, 4% hits; AID 492993, 2010;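 active means thallium signal drop more than 5 SD beyond the mean of the no-compound control wells, seen in both duplicate plates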;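 further: signal is fluorescence rise after thallium addition divided by baseline fluorescence; plate controls were assay buffer only for no effect and full block by chlorpromazine control for full effect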
HEK293 Tl ctr: thallium flux in non-induced HEK293 cells, confirmation, counter-screen for KCNK9 inhibitor project, cell-based, second counter screen, non-induced KCNK9-HEK293; shares compounds with KCNK9 inh; FluxOR thallium flux; inhibition, % at 10 µM; 4,900 compounds, 40% hits; AID 492997, 2010;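 active means thallium signal drop beyond 5 SD of the untreated control mean, on both duplicate plates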;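 further: plate controls were buffer only IC0 wells for no effect and SID17386958 at its maximal inhibitory level for full effect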
* = called active by the depositor; i = inactive; · = no result shown.

SMILES	KCNK9 inh	KCNQ1 act	hERG protect	KCNK3 block	Kir21 inh	KCNQ1 inh	KCNK9 block conf	Kir21 sel	HEK293 Tl ctr
C=CCn1c(=N)n(CC(O)COc2ccccc2OC)c2ccccc21 (stereo unspecified)	i	i	-11.1	i	0.02	i	·	·	·
COc1cccc(CNC(=O)CCc2nc3cc(S(=O)(=O)N4CCOCC4)ccc3n2C)c1	i	i	-8.7	i	1.12	i	·	·	·
CC1CC(C)CN(c2ccc(C(=O)NCc3ccc4c(c3)OCO4)cc2[N+](=O)[O-])C1 (stereo unspecified)	-8.48*	i	-3.5	i	0.65	i	43.0%*	i	i
C=CCN(c1nc(C)cc(OC)n1)S(=O)(=O)c1ccc(C)cc1	i	i	-7.4	i	-0.02	i	·	·	·
Cc1cccc2c(C(=O)O)cc(-c3cccnc3)nc12	i	i	-4.6	i	-2.88	i	·	·	·
Cc1ccccc1C(=O)c1cccn1CC(=O)NCCCN1CCCCC1	i	i	-3.5	i	0.2	i	·	·	·
CCN(CC(=O)Nc1ccc2c(c1)OCCO2)C(=O)c1ccc(C(F)(F)F)cc1	i	i	-19.2	i	0	i	·	·	·
C=CCc1ccc(OCCCCOc2ccc(C(=O)O)cc2)c(OC)c1	i	i	-3.6	i	0.79	i	·	·	·
CCOC(=O)CC(=O)CSc1nc2c(sc(=S)n2-c2ccc(OCC)cc2)c(=O)[nH]1	i	i	-9.1	i	-0.43	i	·	·	·
Cc1ccc(C(C)C)c(OC(=O)/C=C/c2ccccc2)c1	i	i	-19.5	i	-1.28	i	i	i	i
CC1CCN(S(=O)(=O)c2ccc(NC(=O)c3cccs3)cc2)CC1	i	i	-6.8	i	-2.25	i	·	·	·
Cc1ccc([N+](=O)[O-])c(OCCN2CCc3ccccc3C2)c1	i	i	-0.1	i	1.36	i	i	i	i
Cc1cccc(-n2ccc(=O)c(C(=O)Nc3ccc(S(=O)(=O)N4CCOCC4)cc3)n2)c1	i	i	-4.8	i	0.11	i	·	·	·
Cc1sc2nc(CN3CCN(c4ccc(O)cc4)CC3)[nH]c(=O)c2c1C	i	i	-4.2	i	-0.11	i	·	·	·
COc1cc(/C=C/c2ccc3cccc(O)c3n2)cc(OC)c1OC	i	i	2.6	i	2.5	i	·	·	·
COc1cc(C(=O)N/N=C/c2ccc(OC)c(CN3CCN(c4ccc(F)cc4)CC3)c2)ccc1O	i	i	-27.6	i	-1.07	i	i	i	i
OCC1(O)OC[C@@H](O)[C@H]1O (stereo partly specified)	i	i	-6.9	i	-1.03	i	·	·	·
Cc1nn(C)c(C)c1/C=N/NC(=O)C(C)(C)Oc1ccc(Cl)cc1	i	i	-7.3	i	1.04	i	·	·	·
Cc1ccc(CN(C)C(=O)c2c(C)nn(-c3ccccc3)c2C)cc1	i	i	0.0	i	-0.39	i	i	i	i
Cc1cc(-c2ccccc2)c2c3c(c(-c4ccccc4)n2n1)c(=O)n(C)c(=O)n3C	-8.76*	i	-6.3	i	-0.25	i	i	i	36.5%*
COc1cc(/C=N/NC(=O)C(=O)/C=C2\NC3(CCCC3)Cc3ccccc32)ccc1O	-11.4*	i	-7.4	i	2.51	i	44.5%*	i	28.0%*
COc1ccccc1OCCCOc1ccc([N+](=O)[O-])cc1Cl	i	i	-5.6	i	0.36	i	i	i	36.5%*
Cc1cc(N/N=C/c2ccccc2Cl)nc(NCc2ccccc2)n1	i	i	-13.2	i	-2.25	i	i	i	i
Cc1nnc(N2CCC(C(=O)N3CCCCCC3)CC2)c2nn(-c3ccc(Cl)cc3)c(C)c12	i	i	-17.6	i	0.94	i	·	·	·
Cc1cc2ccccn2c1C(=O)c1nc(NCc2ccccc2)ncc1Cl	i	i	-7.0	i	0.04	i	i	i	25.5%*
SMILES	KCNK9 inh	KCNQ1 act	hERG protect	KCNK3 block	Kir21 inh	KCNQ1 inh	KCNK9 block conf	Kir21 sel	HEK293 Tl ctr
CCS(=O)(=O)N1Cc2ccccc2CC1C(=O)Nc1nnc(SCc2ccc(F)cc2)s1 (stereo unspecified)	i	i	-10.1	i	-0.63	i	·	·	·
Cc1cc(C)cc(-n2cccc2/C=C2/C(=N)N3C(=NC2=O)SN=C3S(C)(=O)=O)c1	i	i	-19.1	i	0.23	10*	i	i	i
O=C(Cc1cn(Cc2cccc(Cl)c2)c2ccccc12)N1CCCCCC1	-10.7*	i	-10.8	i	2.22	i	53.5%*	35.5%*	38.0%*
CC(C)(C)NC(=S)NC(=O)C12CC3CCC(CC(C3)C1)C2	i	i	-3.5	i	0.08	i	i	i	i
CCSc1nnc(NC(=O)c2c(-c3ccccc3Cl)noc2C)s1	i	i	-8.4	i	0.98	i	·	·	·
O=C(/C=C/c1ccc(OC(F)F)cc1)Nc1cccc(S(=O)(=O)NC2=NCCCCC2)c1	i	i	-20.4	i	-0.67	i	·	·	·
COc1cc(NS(=O)(=O)c2ccc(NC(=S)NC(=O)c3sc4cc(F)ccc4c3Cl)cc2)nc(OC)n1	i	i	-21.1	i	0.1	i	·	·	·
Cc1ccc(NC(=O)CN2C(=O)NC3(CCCc4ccccc43)C2=O)c([N+](=O)[O-])c1 (stereo unspecified)	i	i	-4.6	i	0.35	i	·	·	·
